Measurements reported in ChEMBL document CHEMBL1122441, “Structure-activity relationships of synthetic antibiotic analogues of anisomycin” (1983).
≈ marks a conversion by molar mass, not a printed value.

Legend:
Clostridium novyi = assay: Antibacterial activity against Clostridium novyi, activity expressed as inhibitory zone (mm, diameter); assay type: functional
How it was run: (§1)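 Agar diffusion: disks loaded with 0.05 mg drug (stock 1 mg/mL in Me2SO-EtOH 1:9) on brain-heart infusion agar seeded 1:100 with 48-h anaerobe culture grown in thioglycolate broth; incubated anaerobically at 37 °C for 24 h; zone diameter measured in mm.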

Actinomyces israelii = assay: Antibacterial activity against Actinomyces israelii, activity expressed as inhibitory zone (mm, diameter); assay type: functional; how it was run: as §1
Trichophyton benhamiae [1] = assay: Antifungal activity against Trichophyton mentagrophytes, activity expressed as inhibitory zone (mm, diameter); assay type: functional, Arthroderma benhamiae
How it was run: (§2)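 Dermatophytes grown in Sabouraud's dextrose broth, 4-5 day cultures seeded 1:100 into agar; disks with 0.05 mg drug (1 mg/mL stock, Me2SO-EtOH 1:9); grown and tested at 28 °C, zone diameter (mm) read after 48 h.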

Candida albicans [2] = assay: Antifungal activity against Candida albicans, activity expressed as minimum inhibitory concentration ([…]); assay type: functional
Saccharomyces cerevisiae [3] = assay: Antifungal activity against Saccharomyces cerevisiae, activity expressed as minimum inhibitory concentration ([…]).; assay type: functional
Streptococcus pyogenes = assay: Antibacterial activity against Streptococcus pyogenes C, activity expressed as inhibitory zone (mm, diameter); assay type: functional; how it was run: as §1
Tritrichomonas suis [4] = assay: Antiprotozoal activity measured as the conc for <[…]% inhibition of Trichomonas foetus; assay type: functional, organism-based
Trichophyton benhamiae [5] = assay: Antifungal activity against Trichophyton mentagrophytes, activity expressed as minimum inhibitory concentration ([…]).; assay type: functional, Arthroderma benhamiae
Candida albicans [6] = assay: Antifungal activity against Candida albicans, activity expressed as […] inhibitory zone (mm, diameter); assay type: functional
How it was run: (§3)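 Yeast grown in Sabouraud's dextrose broth, 24-h culture seeded 1:100 into agar; paper disks carrying 0.05 mg drug (from 1 mg/mL stock in Me2SO-EtOH 1:9); 37 °C, read after 48 h as zone diameter (mm).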

Trichomonas vaginalis [7] = assay: Antiprotozoal activity measured as the conc for <[…]% inhibition of Trichomonas vaginalis; assay type: functional, organism-based
Epidermophyton floccosum [8] = assay: Antifungal activity against Epidermophyton floccosum, activity expressed as minimum inhibitory concentration ([…]); assay type: functional
Entamoeba histolytica [9] = assay: Antiprotozoal activity measured as the conc for <[…]% inhibition of Entamoeba histolytica; assay type: functional, organism-based
Saccharomyces cerevisiae [10] = assay: Antifungal activity against Saccharomyces cerevisiae, activity expressed as inhibitory zone (mm, diameter); assay type: functional; how it was run: as §3
Bacteroides fragilis = assay: Antibacterial activity against Bacteroides fragilis, activity expressed as […] inhibitory zone (mm, diameter); assay type: functional
How it was run: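 Agar diffusion vs B. fragilis grown in thioglycolate broth: 0.05 mg drug per paper disk (stock 1 mg/mL, Me2SO-EtOH 1:9), brain-heart infusion agar seeded with 48-h culture at 1:100, anaerobic 37 °C, 24 h; zone diameter in mm.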

Cutibacterium acnes = assay: Antibacterial activity against Propionibacterium acnes, activity expressed as inhibitory zone (mm, diameter); assay type: functional; how it was run: as §1
Epidermophyton floccosum [11] = assay: Antifungal activity against Epidermophyton floccosum, activity expressed as inhibitory zone (mm, diameter); assay type: functional; how it was run: as §2
Epidermophyton floccosum [12] = assay: Antifungal activity against Epidermophyton floccosum, activity expressed as minimum inhibitory concentration (ug/mL); assay type: functional
Trichomonas vaginalis [13] = assay: Antiprotozoal activity measured as the conc for 95-[…]% inhibition of Trichomonas vaginalis; assay type: functional, organism-based
Entamoeba histolytica [14] = assay: Antiprotozoal activity measured as the conc for >95% inhibition of Entamoeba histolytica; assay type: functional, organism-based
How it was run: (§4)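 E. histolytica (J 190) grown 48 h at 37 °C in modified Boeck Drbohlav medium, pooled; 0.6 × 10^6 organisms inoculated into 10 mL medium with drug at 32 to 0.06 µg/mL, incubated 48 h.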

Tritrichomonas suis [15] = assay: Antiprotozoal activity measured as the conc for 100% inhibition of Trichomonas foetus; assay type: functional, organism-based
How it was run: (§5)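 Protozoa grown 48 h (T. vaginalis in TYM 721, T. foetus in TYM 359, E. histolytica J 190 in modified Boeck Drbohlav medium, 37 °C) and pooled; 0.6 × 10^6 organisms into 10-mL tubes with drug 32 to 0.06 µg/mL, 48 h; inhibition scored microscopically against untreated controls as 100, >95, 95-25 or <25%.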

Saccharomyces cerevisiae [16] = assay: Antifungal activity against Saccharomyces cerevisiae, activity expressed as minimum inhibitory concentration (ug/mL).; assay type: functional
Entamoeba histolytica [17] = assay: Antiprotozoal activity measured as the conc for 100% inhibition of Entamoeba histolytica; assay type: functional, organism-based; how it was run: as §4
Trichomonas vaginalis [18] = assay: Antiprotozoal activity measured as the conc for 100% inhibition of Trichomonas vaginalis; assay type: functional, organism-based; how it was run: as §5
Candida albicans [19] = assay: Antifungal activity against Candida albicans, activity expressed as minimum inhibitory concentration (ug/mL); assay type: functional
How it was run: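 Tube dilution in Sabouraud's dextrose broth (ca. 3 mL/tube) at 37 °C; inoculum from 24-h yeast culture, 1:1000 in saline. Drug dissolved in Me2SO-EtOH (1:9), stock 3.2 mg/mL; twofold serial dilutions 32 to 0.06 µg/mL. Read after 48 h; MIC = lowest concentration with no visible growth.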

Entamoeba histolytica [20] = assay: Antiprotozoal activity measured as the conc for 95-[…]% inhibition of Entamoeba histolytica; assay type: functional, organism-based
Tritrichomonas suis [21] = assay: Antiprotozoal activity measured as the conc for 95-[…]% inhibition of Trichomonas foetus; assay type: functional, organism-based
Tritrichomonas suis [22] = assay: Antiprotozoal activity measured as the conc for >95% inhibition of Trichomonas foetus; assay type: functional, organism-based; how it was run: as §5
Trichophyton benhamiae [23] = assay: Antifungal activity against Trichophyton mentagrophytes, activity expressed as minimum inhibitory concentration (ug/mL).; assay type: functional, Arthroderma benhamiae
Trichomonas vaginalis [24] = assay: Antiprotozoal activity measured as the conc for >95% inhibition of Trichomonas vaginalis; assay type: functional, organism-based; how it was run: as §5
Candida albicans [25] = assay: Antifungal activity against Candida albicans, activity expressed as […] inhibitory zone (mm, diameter); QA is questionable activity; assay type: functional, organism-based
How it was run: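 Agar diffusion on Sabouraud's dextrose agar seeded with 24-h yeast culture at 1:100 in agar; paper disks loaded with 0.05 mg drug (stock 1 mg/mL in Me2SO-EtOH 1:9). Incubated at 37 °C for 48 h; inhibition zone diameter measured in mm.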

Entamoeba histolytica [26] = assay: Antiprotozoal activity measured as the conc for 100% inhibition of Entamoeba histolytica,; assay type: functional, organism-based; how it was run: as §5
Entamoeba histolytica [27] = assay: Antiprotozoal activity measured as the conc for >95% inhibition of Entamoeba histolytica,; assay type: functional, organism-based; how it was run: as §5
Entamoeba histolytica [28] = assay: Antiprotozoal activity measured as the conc for <[…]% inhibition of Entamoeba histolytica,; assay type: functional, organism-based
[29] = Epidermophyton floccosum, read-out: MIC
[30] = Saccharomyces cerevisiae, read-out: MIC
[31] = Candida albicans, read-out: MIC
[32] = Trichophyton benhamiae, read-out: MIC

With `COc1ccc(C(C)[C@H]2NC[C@H](O)[C@H]2OC(C)=O)cc1` (some centres undefined) the Inhibitory zone (Clostridium novyi) was 8 mm, the Inhibitory zone (Actinomyces israelii) was 0 mm and the Inhibitory zone (Trichophyton benhamiae [1]) was 0 mm. The MIC (Candida albicans [2]) was over 32 µg/mL, the MIC (Saccharomyces cerevisiae [3]) was over 32 µg/mL and the Inhibitory zone (Streptococcus pyogenes) was 0 mm. For the same compound, the Concentration (Tritrichomonas suis [4]) was 32 µg/mL, the MIC (Trichophyton benhamiae [5]) was over 32 µg/mL and the Inhibitory zone (Candida albicans [6]) was 0 mm. The Concentration (Trichomonas vaginalis [7]) was 32 µg/mL, the MIC (Epidermophyton floccosum [8]) was over 32 µg/mL and the Concentration (Entamoeba histolytica [9]) was 32 µg/mL. For the same compound, the Inhibitory zone (Saccharomyces cerevisiae [10]) was 0 mm, the Inhibitory zone (Bacteroides fragilis) was 24 mm and the Inhibitory zone (Cutibacterium acnes) was 0 mm. The Inhibitory zone (Epidermophyton floccosum [11]) was 0 mm.

For `CC(=O)O[C@@H]1[C@@H](O)CN[C@@H]1Cc1ccc(C)cc1`, the MIC (Epidermophyton floccosum [12]; [29]) was 16 µg/mL (≈ 64.2 µM), the Concentration (Trichomonas vaginalis [13]) was 2 µg/mL and the Inhibitory zone (Clostridium novyi) was 0 mm. For the same compound, the Concentration (Entamoeba histolytica [14]) was 2 µg/mL, the Concentration (Tritrichomonas suis [15]) was 16 µg/mL and the Inhibitory zone (Actinomyces israelii) was 0 mm. It also gave an MIC (Saccharomyces cerevisiae [16]; [30]) of 1 µg/mL (≈ 4.01 µM), an Inhibitory zone (Trichophyton benhamiae [1]) of 10 mm and an Inhibitory zone (Streptococcus pyogenes) of 0 mm. For the same compound, the Concentration (Tritrichomonas suis [4]) was 0.5 µg/mL, the Concentration (Entamoeba histolytica [17]) was 4 µg/mL and the Concentration (Trichomonas vaginalis [18]) was 8 µg/mL. It also gave an MIC (Candida albicans [19]; [31]) of 8 µg/mL (≈ 32.1 µM), an Inhibitory zone (Candida albicans [6]) of 0 mm and a Concentration (Entamoeba histolytica [20]) of 1 µg/mL. For the same compound, the Concentration (Tritrichomonas suis [21]) was 1 µg/mL, the Inhibitory zone (Saccharomyces cerevisiae [10]) was 0 mm and the Inhibitory zone (Bacteroides fragilis) was 0 mm. For the same compound, the Concentration (Tritrichomonas suis [22]) was 4 µg/mL, the Inhibitory zone (Cutibacterium acnes) was 0 mm and the MIC (Trichophyton benhamiae [23]; [32]) was 4 µg/mL (≈ 16 µM). For the same compound, the Inhibitory zone (Epidermophyton floccosum [11]) was 8 mm and the Concentration (Trichomonas vaginalis [24]) was 4 µg/mL.

With `Cc1ncc([N+](=O)[O-])n1CCO` [METRONIDAZOLE] the MIC (Epidermophyton floccosum [12]; [29]) was over 32 µg/mL, the Concentration (Trichomonas vaginalis [13]) was 0.12 µg/mL and the Inhibitory zone (Clostridium novyi) was 25 mm. For the same compound, the Concentration (Entamoeba histolytica [14]) was 0.12 µg/mL, the Concentration (Tritrichomonas suis [15]) was 0.5 µg/mL and the Inhibitory zone (Actinomyces israelii) was 0 mm. The MIC (Saccharomyces cerevisiae [16]; [30]) was over 32 µg/mL, the Inhibitory zone (Trichophyton benhamiae [1]) was 0 mm and the Inhibitory zone (Streptococcus pyogenes) was 0 mm. It also gave a Concentration (Tritrichomonas suis [4]) of 0.12 µg/mL, a Concentration (Entamoeba histolytica [17]) of 0.25 µg/mL and a Concentration (Trichomonas vaginalis [18]) of 0.5 µg/mL. The MIC (Candida albicans [19]; [31]) was over 32 µg/mL, the Inhibitory zone (Candida albicans [6]) was 0 mm and the Concentration (Trichomonas vaginalis [7]) was 0.06 µg/mL. For the same compound, the Concentration (Tritrichomonas suis [21]) was 0.25 µg/mL, the Inhibitory zone (Bacteroides fragilis) was 20 mm and the Inhibitory zone (Cutibacterium acnes) was 0 mm. It also gave an MIC (Trichophyton benhamiae [23]; [32]) of over 32 µg/mL, an Inhibitory zone (Epidermophyton floccosum [11]) of 8 mm and a Concentration (Trichomonas vaginalis [24]) of 0.25 µg/mL.

Compound `COc1ccc(C[C@H]2NC[C@H](O)[C@H]2OC(C)=O)cc1` has a Concentration (Trichomonas vaginalis [13]) of 0.25 µg/mL, a Concentration (Entamoeba histolytica [14]) of 1 µg/mL and a Concentration (Tritrichomonas suis [15]) of 4 µg/mL. The Inhibitory zone (Candida albicans [25]) was “Questionable activity”, the Concentration (Tritrichomonas suis [4]) was 0.25 µg/mL and the Concentration (Entamoeba histolytica [17]) was 2 µg/mL. It also gave a Concentration (Trichomonas vaginalis [18]) of 2 µg/mL, a Concentration (Tritrichomonas suis [21]) of 0.5 µg/mL and a Concentration (Tritrichomonas suis [22]) of 1 µg/mL. For the same compound, the Concentration (Trichomonas vaginalis [24]) was 0.5 µg/mL.

`COc1ccc(C[C@H]2NC[C@H](O)[C@H]2OC(C)=O)cc1` (racemic) [ANISOMYCIN] gave an MIC (Epidermophyton floccosum [12]; [29]) of 32 µg/mL (≈ 121 µM), an Inhibitory zone (Clostridium novyi) of 0 mm and an Inhibitory zone (Actinomyces israelii) of 0 mm. For the same compound, the MIC (Saccharomyces cerevisiae [16]; [30]) was 0.5 µg/mL (≈ 1.88 µM), the Inhibitory zone (Trichophyton benhamiae [1]) was 10 mm and the Inhibitory zone (Streptococcus pyogenes) was 0 mm. For the same compound, the MIC (Candida albicans [19]; [31]) was 8 µg/mL (≈ 30.2 µM), the Inhibitory zone (Candida albicans [6]) was 0 mm and the Inhibitory zone (Saccharomyces cerevisiae [10]) was 10 mm. It also gave an Inhibitory zone (Bacteroides fragilis) of 0 mm, an Inhibitory zone (Cutibacterium acnes) of 0 mm and an MIC (Trichophyton benhamiae [23]; [32]) of 4 µg/mL (≈ 15.1 µM). It also gave an Inhibitory zone (Epidermophyton floccosum [11]) of 8 mm.

Compound `Clc1ccccc1C(c1ccccc1)(c1ccccc1)n1ccnc1` [CLOTRIMAZOLE] has an MIC (Epidermophyton floccosum [12]) of 0.06 µg/mL (≈ 0.174 µM), a Concentration (Trichomonas vaginalis [13]) of 8 µg/mL and a Concentration (Entamoeba histolytica [26]) of 32 µg/mL. For the same compound, the MIC (Saccharomyces cerevisiae [16]) was 0.06 µg/mL (≈ 0.174 µM), the Concentration (Entamoeba histolytica [27]) was 16 µg/mL and the Concentration (Trichomonas vaginalis [18]) was 32 µg/mL. The MIC (Candida albicans [19]) was 4 µg/mL (≈ 11.6 µM), the Concentration (Entamoeba histolytica [20]) was 8 µg/mL and the Concentration (Trichomonas vaginalis [7]) was 4 µg/mL. The Concentration (Entamoeba histolytica [28]) was 4 µg/mL and the MIC (Trichophyton benhamiae [23]) was 0.06 µg/mL (≈ 0.174 µM).
